Published values of several laboratories.
Lines come from different studies, so protocols differ.
Target: Ribosomal protein S6 kinase beta-1 (RPS6KB1, Homo sapiens, UniProt P23443)
Read-out: enzyme activity
Mode: inhibitor

FC(F)c1nc2ccccc2n1-c1nc(N2CCOCC2)nc(N2CCOCC2)n1 — remaining activity (10 µM): 98%
CC(C)(C)c1nc2c(s1)c1nc(N)ncc1c1ccc(NS(=O)(=O)c3c(F)cccc3F)c(F)c12 — remaining activity (radiometric; 1 µM): 87%
CCN(CC)CCNC(=O)c1c(C)[nH]c(/C=C2\C(=O)Nc3ccc(F)cc32)c1C — remaining activity (1 µM): 31%
CC(C)(O)[C@H]1CC[C@H](Nc2ccc3ncc(-c4cccc(C(F)(F)F)c4)n3n2)CC1 — remaining activity (1 µM): 96.8%
CC(C)(C)C(=O)c1sc(NC2CCCCC2)nc1N — remaining activity (10 µM): 86%
CCN(CC)c1ccc(C2=NNC(=O)CC2C)cc1[N+](=O)[O-] (stereo not drawn) — remaining activity (10 µM): 109%
Cc1sc(C(=O)NC2COC2)cc1-n1cc(NC(=O)Nc2c(F)cccc2Cl)cn1 — remaining activity (10 µM): 92.1%
COc1cc(Nc2cnc(C#N)c(O[C@H](C)CN(C)C)n2)ncc1-c1cnn(C)c1 — remaining activity (radiometric; 10 µM): 85%
O=S(=O)(Nc1cc(Sc2ncn[nH]2)c(O)c2ccccc12)c1ccc(-c2ccccc2)cc1 — remaining activity (1 µM): ≥ 75%
Cn1c(=O)n(-c2ccc(C(C)(C)C#N)cc2)c2c3cc(-c4cnc5ccccc5c4)ccc3ncc21 — remaining activity (10 µM): 109%
O=C(Nc1cnn(-c2csc(C(=O)NC3COC3)c2)c1)Nc1ccccc1Cl — remaining activity (5 µM): 92.1%
Cc1[nH]c(/C=C2\C(=O)Nc3ccc(F)cc32)c(C)c1C(=O)N[C@H]1CCN(C(=O)N(C)C)C1 — remaining activity (1 µM): 52%
